The text below walks through data of article PMC5652303 (European journal of medicinal chemistry, 2017).

Several values for one entry are separate records, joined by “and”; a condition that tells them apart may be missing. Equal values may be shown once.

Data set [1] concerns H2AX phosphorylation at Ser139. Description: DNA damage response: H2AX phosphorylation in CLL lymphocytes, flow cytometry. Type of data set: cell-based, human. The following applies: 10 µM, 24 hours. The essentials: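 Lymphocytes were isolated from CLL patients' peripheral blood on a Ficoll-hypaque gradient and held in RPMI with 10% autologous plasma. After compound exposure, cells were washed in PBS, fixed in ice-cold 70% ethanol and stored at −20 °C. They were then permeabilised, stained with FITC anti-H2AX Ser139 antibody, and analysed by flow cytometry.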

In data set [2] the test system is 49-mer DNA duplex 25. Description: H2O2-induced DNA interstrand cross-link. The data set is classed as biochemical. The following applies: for DNA ICL cross-linking yield without H2O2: no H2O2, duplex 25, pH 8 phosphate buffer; for Kinetics of ICL formation: Time of completion: phosphate buffer pH 8; for ICL formation rate constant relative to 1a: rate constants of Table 1. The essentials: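 The 32P-labelled strand (0.5 µM) was annealed to 1.5 equiv of complement at 65 °C for 3 min in 10 mM potassium phosphate pH 7 with 100 mM NaCl, then cooled slowly overnight. Duplex, NaCl, potassium phosphate (pH 6–8), H2O2 and compound (100 µM–2 mM, in CH3CN) were incubated 24 h; some runs went 48 h. Reactions were quenched with 90% formamide loading buffer and run on 20% denaturing PAGE with phosphorimaging. Yields were corrected for the no-H2O2 control.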

Data set [3] concerns normal lymphocytes. Description: Viability of normal lymphocytes, annexin/PI binding assay. Type of data set: cell-based, human. The following applies: healthy donors (n=2), 10 µM, 24 hours. In a few lines: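 Lymphocytes were separated from healthy donors' peripheral blood on a Ficoll-hypaque gradient and suspended in RPMI with 10% autologous plasma. After compound exposure, the percentage of viable cells was scored by annexin V/propidium iodide binding.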

Data set [4] has as its system ovarian cancer SKOV3 cell. Description: Cytotoxicity in SKOV3 cells. The following applies: for IC50: Homo sapiens, SK-OV-3; for Cytotoxicity (initial test): SKOV3 cells. Type of data set: cell-based. The essentials:
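Cells grown in RPMI 1640 with 5% FBS and 2 mM L-glutamine, seeded at 5,000–10,000 cells/well in 384-well plates, and left 2–3 h at 37 °C, 5% CO2. Compounds were made as 20 mM DMSO stocks and serially diluted 2-fold ten times, then added at 1:100. After 48 h, viability was read by CellTiter-Glo luminescence after 10 min at room temperature. IC50 came from four-parameter nonlinear regression.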

Data set [5] can be described thus: Monomer reaction with H2O2 by NMR analysis. The note with it: for Disappearance of starting materials: Time of completion / Disappearance of starting materials: kobs / QM formation: Time of completion / QM formation: kobs: DMSO/deuterated phosphate buffer pH 8 (3:2), with H2O2; for Time to completion of reaction with H2O2 (oxidative deboronation): phosphate buffer pH 8 in D2O/DMSO 2:3, SI Figures S14, 15, 17, 18. The data set is classed as physicochemical.

The nature of data set [6]: Chemical stability of the compounds. The data set is classed as physicochemical. The following applies: for Hydrolysis of the acetate group: NMR, phosphate buffer pH 8 in D2O/DMSO 2:3, before addition of H2O2.
The subject of data set [7] is 60 human cancer cell lines. The experiment in a line: NCI DTP in vitro cancer cell screen. The data set is classed as cell-based. The note with it: 10 µM, most of the 60 cell lines. In a few lines:
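NCI DTP screen. Human tumour cell lines were grown in RPMI 1640 with 5% FBS and 2 mM L-glutamine. Cells were plated in 96-well plates at 5,000–40,000 cells/well, set by each line's doubling time, and treated at a single 10 µM dose.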

Data set [8] concerns breast cancer MDA-MB-468. The experiment in a line: Cytotoxicity towards tumor cells. The data set is classed as cell-based. The note with it: Homo sapiens, MDA-MB-468, 48 h.

As to `CC1(C)OB(c2c(CBr)cccc2CBr)OC1(C)C` [1a], in data set [1], the “Induction of DNA damage response (H2AX phosphorylation)” value (from here on “Induction of DNA damage response”) is given as “induction of DNA damage response”. In addition, the “DNA ICL cross-linking yield without H2O2” value in data set [2] (2 mM compound, 37 °C) is on record as 0%. Besides, in data set [2], the “Kinetics of ICL formation: Time of completion” value (shortened to “Kinetics of ICL formation”) is 600 min. The “Toxicity to normal lymphocytes” value in data set [3] is given as “no significant toxicity”. The same compound displayed an IC50 in data set [4] of 6.3 µM. In data set [5], the “Disappearance of starting materials: Time of completion” value (shortened to “Disappearance … of completion”) is listed as 60 min, the “Disappearance of starting materials: kobs” value (from here on “Disappearance … kobs”) is recorded as 39.0 ± 1.5 10^−5 s^−1, the “QM formation: Time of completion” value is on record as 60 min and the “QM formation: kobs” value is listed as 9.5 ± 0.2 10^−5 s^−1.

Turning to `CC(=O)OCc1cccc(COC(C)=O)c1B1OC(C)(C)C(C)(C)O1` [1b, (2-(4,4,5,5-Tetramethyl-1,3,2-dioxaborolan-2-yl)-1,3-phenylene)bis(methylene) diacetate], in data set [4], the “Cytotoxicity (initial test)” value is recorded as “not cytotoxic”. In data set [5], the “Disappearance … of completion” value is on record as 240 min, the “Disappearance … kobs” value is on record as 19.4 ± 1.2 10^−5 s^−1 and the “QM formation: Time of completion” value came to 240 min. Moreover, the “Hydrolysis of the acetate group” value in data set [6] is listed as “hydrolyzed prior to addition of H2O2”.

For the compound `COc1cc(CBr)c(B2OC(C)(C)C(C)(C)O2)c(CBr)c1` [2a, 2-(2,6-Bis(bromomethyl)-4-methoxyphenyl)-4,4,5,5-tetramethyl-1,3,2-dioxaborolane], the “Induction of DNA damage response” value in data set [1] is reported as “induction of DNA damage response”. For the same compound, in data set [2], the “Kinetics of ICL formation” value is on record as 240 min and the “ICL formation rate constant relative to 1a” value is 2–3 times. In addition, the “Toxicity to normal lymphocytes” value in data set [3] is “no significant toxicity”. In data set [4], the IC50 turned out to be 5.2 µM. For the same compound, in data set [5], the “Disappearance … of completion” value is recorded as 42 min, the “Disappearance … kobs” value was 56.7 ± 4.3 10^−5 s^−1, the “QM formation: Time of completion” value is recorded as 50 min and the “QM formation: kobs” value is 38.3 ± 2.2 10^−5 s^−1. Also, in data set [6], the Chemical stability result is “chemically stable”. Moreover, the “Growth percentage of most cell lines, single dose screening” value in data set [7] is listed as “less than 50%”.

Take `COc1cc(COC(C)=O)c(B2OC(C)(C)C(C)(C)O2)c(COC(C)=O)c1` [2b, (5-Methoxy-2-(4,4,5,5-tetramethyl-1,3,2-dioxaborolan-2-yl)-1,3-phenylene)bis(methylene) diacetate]: the “Cytotoxicity (initial test)” value in data set [4] is listed as “not cytotoxic”. In addition, in data set [5], the “Disappearance … of completion” value was determined as 480 min, the “Disappearance … kobs” value is given as 9.1 ± 0.6 10^−5 s^−1, the “QM formation: Time of completion” value is 480 min and the “Time to completion of reaction with H2O2 (oxidative deboronation)” value is listed as “not finished within one hour”. For the same compound, the “Hydrolysis of the acetate group” value in data set [6] was “hydrolyzed prior to addition of H2O2”.

Regarding `COc1cc(OC)c(CBr)c(B2OC(C)(C)C(C)(C)O2)c1CBr` [3a, 2-(2,6-Bis(bromomethyl)-3,5-dimethoxyphenyl)-4,4,5,5-tetramethyl-1,3,2-dioxaborolane], the “DNA ICL cross-linking yield without H2O2” value in data set [2] (2 mM compound, 37 °C) is 17 ± 3% and 17%. For the same compound, the Chemical stability result in data set [6] was “not stable and easily decomposed even at 0 °C”.

As for `COc1c(CBr)c(B2OC(C)(C)C(C)(C)O2)c(CBr)c(OC)c1OC` [4a, 2-(2,6-Bis(bromomethyl)-3,4,5-trimethoxyphenyl)-4,4,5,5-tetramethyl-1,3,2-dioxaborolane], in data set [2] (2 mM compound, 2 mM H2O2, duplex 25, pH 8 phosphate buffer, 37 °C), the “DNA ICL cross-linking yield with H2O2” value is listed as 0%. In data set [2] (2 mM compound, 37 °C), the “DNA ICL cross-linking yield without H2O2” value was determined as 0%. Further, the “ICL yield after incubation of ICL products at pH 6” value in data set [2] (ICLs generated at pH 6, then incubated at pH 6, 37 °C, 24 h) is given as “remained unchanged”. Moreover, in data set [2] (ICLs generated at pH 6, then incubated at pH 8, 37 °C, 24 h), the “ICL yield after incubation of ICL products at pH 8” value stood at 3.0 ± 0.5%. In addition, the “ICL yield of ICL products generated with 4a at pH 6” value in data set [2] (duplex 25, generated at pH 6, before further incubation) came to 16.6 ± 1.0%. In addition, in data set [2] (with H2O2, pH 7 or higher), the “DNA ICL product formation at pH 7 or higher pH” value is “not formed”. For the same compound, the “Cytotoxicity (initial test)” value in data set [4] is reported as “not cytotoxic”. For the same compound, the Chemical stability entry in data set [6] is listed as “more stable than 3a”.

As to `CC1(C)OB(c2c(CBr)cc(O)cc2CBr)OC1(C)C` [5a, 3,5-Bis(bromomethyl)-4-(4,4,5,5-tetramethyl-1,3,2-dioxaborolan-2-yl)phenol], the “Induction of DNA damage response” value in data set [1] is listed as “induction of DNA damage response”. Also, in data set [2], the “Kinetics of ICL formation” value stood at 300 min and the “ICL formation rate constant relative to 1a” value is on record as 2–3 times. In addition, the “Toxicity to normal lymphocytes” value in data set [3] is on record as “no significant toxicity”. In data set [4], the 50% inhibitory concentration (IC50) was determined as 3.8 µM. For the same compound, in data set [5], the “Disappearance … of completion” value came to 40 min, the “Disappearance … kobs” value is listed as 61.7 ± 3.2 10^−5 s^−1, the “QM formation: Time of completion” value was determined as 40 min and the “QM formation: kobs” value is 58.3 ± 4.3 10^−5 s^−1. In addition, the Chemical stability entry in data set [6] is on record as “relatively stable”.

With `CC(=O)OCc1cc(O)cc(COC(C)=O)c1B1OC(C)(C)C(C)(C)O1` [5b, (5-Hydroxy-2-(4,4,5,5-tetramethyl-1,3,2-dioxaborolan-2-yl)-1,3-phenylene)bis(methylene) diacetate], in data set [5], the “Disappearance … of completion” value is listed as 480 min, the “Disappearance … kobs” value is on record as 8.3 ± 0.5 10^−5 s^−1, the “QM formation: Time of completion” value is 480 min and the “Time to completion of reaction with H2O2 (oxidative deboronation)” value is on record as “not finished within one hour”. Further, in data set [6], the “Hydrolysis of the acetate group” value was “hydrolyzed prior to addition of H2O2”.

Compound `O=C(O)CCCc1ccc(N(CCCl)CCCl)cc1` [Chlorambucil, chlorambucil] yielded an IC50 in data set [8] of 34.4 µM.

Take `N[C@@H](Cc1ccc(N(CCCl)CCCl)cc1)C(=O)O` [Melphalan, melphalan]: in data set [8], the half-maximal inhibitory concentration (IC50) worked out at 48.7 µM.
